Data taken from ChEMBL document CHEMBL4433227, “Enhancing the ligand efficiency of anti-HIV compounds targeting frameshift-stimulating RNA” (Bioorg Med Chem, 2019).
Activity calls are given as the source filed them. The calls are words filed in the database; no cut-off is given here.

Assays:
[1] = (§1) Competitive binding affinity to HIV-1 FSS RNA assessed as dissociation constant in presence of bulk yeast tRNA by SPR assay; design: species or system Human immunodeficiency virus 1
[2] = system: Human immunodeficiency virus 1; test: Binding affinity to HIV-1 FSS RNA assessed as association rate constant by SPR assay
Summary of the method: (§2)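 Compounds injected in HBS at 80 μL/min for 1 min, at least two injections per concentration. Each curve fit to a 1:1 Langmuir model, using the two lowest fittable concentrations. Kinetic constants averaged.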

[3] = system: Human immunodeficiency virus 1; test: Binding affinity to HIV-1 FSS RNA assessed as dissociation rate constant by SPR assay; summary of the method: as §2
[4] = Binding affinity to HIV-1 FSS RNA assessed as dissociation constant by SPR assay; design: species or system Human immunodeficiency virus 1; summary of the method: as §2
[5] = system: Human immunodeficiency virus 1; test: Antiviral activity against HIV1 3B infected in human MT2 cells assessed as reduction in p24 Gag protein production at 25 uM on day 6 post infection by ELISA relative to control; format: functional; design: scale not given: the % may be the effect or the level left
[6] = Cytotoxicity against human HEK293FT cells assessed as reduction in viability at < 40 uM after 24 hrs by WST1 assay; format: cell-based
Summary of the method: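 HEK293FT cells, 2.5×10^4/well in triplicate, grown in DMEM with 10% FBS and 1% pen-strep at 37 °C. After 4 h adherence, compound dilutions added for 24 h. WST-1 then added for 1 h and the signal read on a plate reader. Mitochondrial activity taken as the metabolic read-out.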

[7] = system: Human immunodeficiency virus; test: Binding affinity to HIV frameshift-stimulating RNA assessed as upregulation of HIV p160 Gag-pol protein expression by Western blot analysis
[8] = system: Human immunodeficiency virus; test: Antiviral activity against pseudotyped HIV assessed as reduction in viral production; format: functional, organism-based
[9] = system: Human immunodeficiency virus; test: Antiviral activity against pseudotyped HIV assessed as reduction in viral infectivity; format: functional, organism-based
[10] = system: Human immunodeficiency virus 1; test: Binding affinity to HIV-1 FSS RNA at 2 uM dialyzed up to 36 hrs by HPLC analysis
Summary of the method: (§3)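 RNAs refolded at 2.5 μM in PBS with 1 mM EDTA (25 °C, 90 °C, then 27 °C). Tubes (3500 MWCO) held 200 μL of RNA, in duplicate, with an RNA-free control tube. Dialysis against 2.0 μM compound in PBS for 36 h. Compound concentration inside the tubes measured by HPLC.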

[11] = organism: Homo sapiens; test: Binding affinity to human IRF5 RNA at 2 uM dialyzed up to 36 hrs by HPLC analysis; summary of the method: as §3
[12] = organism: Homo sapiens; test: Binding affinity to human BDNF RNA at 2 uM dialyzed up to 36 hrs by HPLC analysis; summary of the method: as §3
[13] = system: Human immunodeficiency virus 1; test: as §1
[14] = system: Human immunodeficiency virus 1; test: Antiviral activity against HIV1 3B infected in human MT2 cells assessed as reduction in p24 Gag protein production on day 6 post infection by ELISA; format: functional, organism-based; settings: Human immunodeficiency virus 1, 3B, MT2, 144 h
[15] = system: Human immunodeficiency virus 1; test: Antiviral activity against patient derived multidrug resistant HIV1 AD.MDR01; format: functional, organism-based
[16] = system: Human immunodeficiency virus 1; test: Antiviral activity against HIV1 3B; format: functional, organism-based

SMILES | Kd [1] | Ka [2] | Kdiss [3] | Kd [4] | Activity [5] | also measured
CCc1nc2ccccc2cc1C(=O)N(C)[C@@H](CCn1cc(C[C@@H](C(=O)N2C[C@H](O)C[C@H]2C(=O)N(C)[C@@H](Cc2ccccc2)C(=O)NCCCN)N(C)C(=O)c2cc3ccccc3nc2CC)nn1)C(=O)N1C[C@H](O)C[C@H]1C(=O)N(C)[C@@H](Cc1ccccc1)C(=O)NCCCN | 441 nM | 1.49 ×10⁴ /M.s | 6.8 ×10⁻³ /s | 583 nM | 63% | –
CCc1nc2ccccc2cc1C(=O)N(C)[C@@H](CCn1cc(C[C@@H](C(=O)N2CCC[C@H]2C(=O)N(C)[C@@H](Cc2ccccc2)C(=O)NCCCN)N(C)C(=O)c2cc3ccccc3nc2CC)nn1)C(=O)N1CCC[C@H]1C(=O)N(C)[C@@H](Cc1ccccc1)C(=O)NCCCN | 132 nM | 6.49 ×10⁴ /M.s | 2.37 ×10⁻² /s | 497 nM | 63% | Activity [6]: Toxic
CCc1nc2cc3ccccc3cc2cc1C(=O)N[C@@H](C/C=C\C[C@H](NC(=O)c1cc2cc3ccccc3cc2nc1CC)C(=O)N1CCC[C@H]1C(=O)N[C@@H](Cc1ccccc1)C(=O)NCCCN)C(=O)N1CCC[C@H]1C(=O)N[C@@H](Cc1ccccc1)C(=O)NCCCN | – | – | – | 102 nM | – | Activity [7]: Dose-dependent effect; Activity [8]: Active; Activity [9]: Active
CN(C(=O)c1cnc2ccccc2c1)[C@@H](CCn1cc(C[C@@H](C(=O)N2C[C@H](O)C[C@H]2C(=O)N(C)[C@@H](Cc2ccccc2)C(N)=O)N(C)C(=O)c2cnc3ccccc3c2)nn1)C(=O)N1C[C@H](O)C[C@H]1C(=O)N(C)[C@@H](Cc1ccccc1)C(N)=O | – | 4.09 ×10³ /M.s | 5.41 ×10⁻³ /s | 1470 nM | – | –
CN(C(=O)c1cnc2ccccc2c1)[C@@H](CCn1cc(C[C@@H](C(=O)N2C[C@H](O)C[C@H]2C(=O)N(C)[C@@H](Cc2ccccc2)C(=O)NCCCN)N(C)C(=O)c2cnc3ccccc3c2)nn1)C(=O)N1C[C@H](O)C[C@H]1C(=O)N(C)[C@@H](Cc1ccccc1)C(=O)NCCCN | 183 nM | 6.74 ×10⁴ /M.s | 5.42 ×10⁻³ /s | 110 nM | 63% | –
CN(C(=O)c1cnc2ccccc2c1)[C@@H](CCn1cc(C[C@@H](C(=O)N2CCC[C@H]2C(=O)N(C)[C@@H](Cc2ccccc2)C(=O)NCCCN)N(C)C(=O)c2cnc3ccccc3c2)nn1)C(=O)N1CCC[C@H]1C(=O)N(C)[C@@H](Cc1ccccc1)C(=O)NCCCN | 124 nM | 5.66 ×10⁴ /M.s | 2.26 ×10⁻³ /s | 62.2 nM | 63% | Activity [10]: Active; Activity [11]: Active; Activity [12]: Active
NC[C@@H]1O[C@H](O[C@H]2[C@@H](O)[C@H](O[C@@H]3[C@@H](O)[C@H](N)C[C@H](N)[C@H]3O[C@H]3O[C@H](CN)[C@@H](O)[C@H](O)[C@H]3N)O[C@@H]2CO)[C@H](N)[C@@H](O)[C@@H]1O [FRAMYCETIN] | – | – | – | 779000 nM | – | Activity [13]: inactive
CCc1nc2ccccc2cc1C(=O)N(C)[C@@H](CCn1cc(C[C@@H](C(=O)N2CCC[C@H]2C(=O)N(C)[C@@H](Cc2ccccc2)C(N)=O)N(C)C(=O)c2cc3ccccc3nc2CC)nn1)C(=O)N1CCC[C@H]1C(=O)N(C)[C@@H](Cc1ccccc1)C(N)=O | 16800 nM | 1.69 ×10³ /M.s | 2.07 ×10⁻² /s | 19300 nM | – | –
CCc1nc2cc3ccccc3cc2cc1C(=O)N(C)[C@@H](CCn1cc(C[C@@H](C(=O)N2CCC[C@H]2C(=O)N(C)[C@@H](Cc2ccccc2)C(=O)NCCCN)N(C)C(=O)c2cc3cc4ccccc4cc3nc2CC)nn1)C(=O)N1CCC[C@H]1C(=O)N(C)[C@@H](Cc1ccccc1)C(=O)NCCCN | 130 nM | 1.9 ×10⁵ /M.s | 3 ×10⁻³ /s | 16 nM | – | Activity [7]: Dose-dependent effect; IC50 [14]: 4.86 µM; Activity [15]: Active; Activity [8]: Active; Activity [9]: Active; Activity [16]: Active
